≈ marks a conversion by molar mass, not a printed value.
Tests used:
[1] = system: 1-D6; assay: icELISA with mAb 1-D6; format: binding, Balb/c mice; conditions: for CR: CR%=IC50 6-GG/IC50 test compound x100%
Procedure, shortened: (§1)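 Ascites-derived mAbs (caprylic acid–ammonium sulfate purified) from female Balb/c mice immunized with hapten–BSA. Plates coated with hapten–OVA in carbonate buffer (0.5 mol L−1, pH 9.6), blocked with 5% skim milk, washed with PBST, and detected with goat anti-mouse IgG-HRP; reaction stopped with 2 mol L−1 H2SO4. Analyte stocks (1 mg/mL, 70% methanol) were diluted in 10% methanol-PBS. IC50 values were fitted, and cross-reactivity was calculated for capsaicinoids, gingerol derivatives and eight other compounds.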

[2] = system: 1-G12; assay: icELISA with mAb 1-G12; format: binding, Balb/c mice; conditions: for CR: CR%=IC50 6-GG/IC50 test compound x100%
Procedure, shortened: as §1

[3] = system: 1-F12; assay: icELISA with mAb 1-F12; format: binding, Balb/c mice; conditions: for CR: CR%=IC50 6-GG/IC50 test compound x100%
Procedure, shortened: as §1

[4] = system: 6-AT6; assay: icELISA with mAb 6-AT6; format: binding
[5] = system: 4-AT4; assay: icELISA with mAb 4-AT4; format: binding
[6] = system: 2-LD2; assay: icELISA with mAb 2-LD2; format: binding
[7] = system: 3-LD3; assay: icELISA with mAb 3-LD3; format: binding
[8] = system: 5-3H1; assay: icELISA with mAb 5-3H1; format: binding
[9] = system: 5-D8; assay: icELISA with mAb 5-D8; format: binding
[10] = mAb 1-D6, specific evaluation (Table 1, Fig. 3C)
[11] = mAb 1-G12, specific evaluation (Table 1, Fig. 3D)
[12] = mAb 1-F12, specific evaluation (Table 1, Fig. 3B)
[13] = coating antigen Hapten 1-OVA, mAb 1-D6
[14] = coating antigen Hapten 2-OVA, mAb 1-D6
[15] = coating antigen Hapten 3-OVA, mAb 1-D6
[16] = coating antigen Hapten 4-OVA, mAb 1-D6
[17] = coating antigen Hapten 5-OVA, mAb 1-D6
[18] = coating antigen Hapten 6-OVA, mAb 1-D6
[19] = coating antigen Hapten 1-OVA, mAb 1-G12
[20] = coating antigen Hapten 2-OVA, mAb 1-G12
[21] = coating antigen Hapten 3-OVA, mAb 1-G12
[22] = coating antigen Hapten 4-OVA, mAb 1-G12
[23] = coating antigen Hapten 5-OVA, mAb 1-G12
[24] = coating antigen Hapten 6-OVA, mAb 1-G12
[25] = coating antigen Hapten 1-OVA, mAb 1-F12
[26] = coating antigen Hapten 2-OVA, mAb 1-F12
[27] = coating antigen Hapten 3-OVA, mAb 1-F12
[28] = coating antigen Hapten 4-OVA, mAb 1-F12
[29] = coating antigen Hapten 5-OVA, mAb 1-F12 (optimal combination)
[30] = coating antigen Hapten 6-OVA, mAb 1-F12

COc1cccc(CNC(=O)CC#N)c1 [2-Cyano-N-(3-methoxybenzyl) acetamide]
IC50 [1, 10]: >4 µg/mL
CR ([1]; mAb 1-D6): <1.48%
IC50 [2, 11]: >4 µg/mL
CR ([2]; mAb 1-G12): <14.01%
IC50 [3, 12]: >4 µg/mL
CR ([3]; mAb 1-F12): <12.66%

CCCCCCCC(=O)CCc1cc(OC)c(O)c(C(=O)O)c1 [2-hydroxy-3-methoxy-5-(3-oxodecyl) benzoic acid]
IC50 [1, 10]: 1.9528 µg/mL (≈ 6.06 µM)
CR ([1]; mAb 1-D6): 3.03%
IC50 [2, 11]: >4 µg/mL
CR ([2]; mAb 1-G12): <14.01%
IC50 [3, 12]: >4 µg/mL
CR ([3]; mAb 1-F12): <12.66%

COc1cc(CCC(=O)O)ccc1O [3-(4-Hydroxy-3-methoxyphenyl) propionic Acid]
IC50 [1, 10]: 2.17533 µg/mL (≈ 11.1 µM)
CR ([1]; mAb 1-D6): 2.72%
IC50 [2, 11]: >4 µg/mL
CR ([2]; mAb 1-G12): <14.01%
IC50 [3, 12]: >4 µg/mL
CR ([3]; mAb 1-F12): <12.66%

COc1cc(CNC(=O)CCCC/C=C/C(C)C)ccc1O [CPC, Capsaicin]
IC50 ([4]; coating antigen Hapten 1-OVA): >4 µg/mL
IC50 ([4]; coating antigen Hapten 2-OVA): >4 µg/mL
IC50 ([4]; coating antigen Hapten 3-OVA): >4 µg/mL
IC50 ([4]; coating antigen Hapten 4-OVA): >4 µg/mL
IC50 ([4]; coating antigen Hapten 5-OVA): >4 µg/mL
IC50 ([4]; coating antigen Hapten 6-OVA): >4 µg/mL
IC50 ([5]; coating antigen Hapten 1-OVA): 0.00502 µg/mL (≈ 0.0164 µM)
IC50 ([5]; coating antigen Hapten 2-OVA): 0.13283 µg/mL (≈ 0.435 µM)
IC50 ([5]; coating antigen Hapten 3-OVA): 0.27036 µg/mL (≈ 0.885 µM)
IC50 ([5]; coating antigen Hapten 4-OVA): 0.00651 µg/mL (≈ 0.0213 µM)
IC50 ([5]; coating antigen Hapten 5-OVA): 0.00379 µg/mL (≈ 0.0124 µM)
IC50 ([6]; coating antigen Hapten 1-OVA): 0.11875 µg/mL (≈ 0.389 µM)
IC50 ([6]; coating antigen Hapten 2-OVA): 0.00961 µg/mL (≈ 0.0315 µM)
IC50 ([6]; coating antigen Hapten 3-OVA): 0.01715 µg/mL (≈ 0.0562 µM)
IC50 ([6]; coating antigen Hapten 4-OVA): 0.00119 µg/mL (≈ 0.0039 µM)
IC50 ([7]; coating antigen Hapten 2-OVA): 0.01016 µg/mL (≈ 0.0333 µM)
IC50 ([7]; coating antigen Hapten 3-OVA): 0.03008 µg/mL (≈ 0.0985 µM)
IC50 ([7]; coating antigen Hapten 4-OVA): 0.00387 µg/mL (≈ 0.0127 µM)
IC50 [1, 13]: >4 µg/mL
IC50 [1, 14]: >4 µg/mL
IC50 [1, 15]: >4 µg/mL
IC50 [1, 16]: 0.91716 µg/mL (≈ 3 µM)
IC50 [1, 17]: 0.93917 µg/mL (≈ 3.08 µM)
IC50 [1, 18]: 0.26434 µg/mL (≈ 0.866 µM)
IC50 [1, 10]: >4 µg/mL
CR ([1]; mAb 1-D6): <1.48%
IC50 [2, 19]: 1.22906 µg/mL (≈ 4.02 µM)
IC50 [2, 20]: >4 µg/mL
IC50 [2, 21]: >4 µg/mL
IC50 [2, 22]: 0.83506 µg/mL (≈ 2.73 µM)
IC50 [2, 23]: 0.33939 µg/mL (≈ 1.11 µM)
IC50 [2, 24]: 0.66185 µg/mL (≈ 2.17 µM)
IC50 [2, 11]: 1.22906 µg/mL (≈ 4.02 µM)
CR ([2]; mAb 1-G12): 45.61%
IC50 ([8]; coating antigen Hapten 1-OVA): 1.15967 µg/mL (≈ 3.8 µM)
IC50 ([8]; coating antigen Hapten 2-OVA): 0.547 µg/mL (≈ 1.79 µM)
IC50 ([8]; coating antigen Hapten 3-OVA): 0.79417 µg/mL (≈ 2.6 µM)
IC50 ([8]; coating antigen Hapten 4-OVA): 0.02586 µg/mL (≈ 0.0847 µM)
IC50 ([8]; coating antigen Hapten 5-OVA): 0.10327 µg/mL (≈ 0.338 µM)
IC50 ([9]; coating antigen Hapten 1-OVA): 0.03987 µg/mL (≈ 0.131 µM)
IC50 ([9]; coating antigen Hapten 2-OVA): 0.54041 µg/mL (≈ 1.77 µM)
IC50 ([9]; coating antigen Hapten 3-OVA): 0.56457 µg/mL (≈ 1.85 µM)
IC50 ([9]; coating antigen Hapten 4-OVA): 0.02878 µg/mL (≈ 0.0942 µM)
IC50 ([9]; coating antigen Hapten 5-OVA): 0.04559 µg/mL (≈ 0.149 µM)
IC50 [3, 25]: 0.58442 µg/mL (≈ 1.91 µM)
IC50 [3, 26]: >4 µg/mL
IC50 [3, 27]: >4 µg/mL
IC50 [3, 28]: 0.79654 µg/mL (≈ 2.61 µM)
IC50 [3, 29]: 0.48151 µg/mL
IC50 [3, 30]: 1.35443 µg/mL (≈ 4.43 µM)
CR ([3]; mAb 1-F12): 86.62%

COc1cc(CNC(=O)CCCCCCC(C)C)ccc1O [DCPC, dihydrocapsaicin]
IC50 ([4]; coating antigen Hapten 1-OVA): >4 µg/mL
IC50 ([4]; coating antigen Hapten 2-OVA): >4 µg/mL
IC50 ([4]; coating antigen Hapten 3-OVA): >4 µg/mL
IC50 ([4]; coating antigen Hapten 4-OVA): >4 µg/mL
IC50 ([4]; coating antigen Hapten 5-OVA): 1.46054 µg/mL (≈ 4.75 µM)
IC50 ([4]; coating antigen Hapten 6-OVA): >4 µg/mL
IC50 ([5]; coating antigen Hapten 1-OVA): 0.00581 µg/mL (≈ 0.0189 µM)
IC50 ([5]; coating antigen Hapten 2-OVA): 0.05733 µg/mL (≈ 0.186 µM)
IC50 ([5]; coating antigen Hapten 3-OVA): 0.25387 µg/mL (≈ 0.826 µM)
IC50 ([5]; coating antigen Hapten 4-OVA): 0.01068 µg/mL (≈ 0.0347 µM)
IC50 ([5]; coating antigen Hapten 5-OVA): 0.00313 µg/mL (≈ 0.0102 µM)
IC50 ([6]; coating antigen Hapten 1-OVA): 0.00947 µg/mL (≈ 0.0308 µM)
IC50 ([6]; coating antigen Hapten 2-OVA): 0.00485 µg/mL (≈ 0.0158 µM)
IC50 ([6]; coating antigen Hapten 3-OVA): 0.00154 µg/mL (≈ 0.00501 µM)
IC50 ([6]; coating antigen Hapten 4-OVA): 0.00073 µg/mL (≈ 0.00237 µM)
IC50 ([7]; coating antigen Hapten 2-OVA): 0.00124 µg/mL (≈ 0.00403 µM)
IC50 ([7]; coating antigen Hapten 3-OVA): 0.00062 µg/mL (≈ 0.00202 µM)
IC50 ([7]; coating antigen Hapten 4-OVA): 0.00184 µg/mL (≈ 0.00599 µM)
IC50 [1, 13]: 0.96982 µg/mL (≈ 3.15 µM)
IC50 [1, 14]: >4 µg/mL
IC50 [1, 15]: >4 µg/mL
IC50 [1, 16]: 0.70128 µg/mL (≈ 2.28 µM)
IC50 [1, 17]: 0.58873 µg/mL (≈ 1.91 µM)
IC50 [1, 18]: 0.16792 µg/mL (≈ 0.546 µM)
IC50 [1, 10]: 0.96982 µg/mL (≈ 3.15 µM)
CR ([1]; mAb 1-D6): 6.10%
IC50 [2, 19]: 0.70085 µg/mL (≈ 2.28 µM)
IC50 [2, 20]: >4 µg/mL
IC50 [2, 21]: >4 µg/mL
IC50 [2, 22]: 0.72469 µg/mL (≈ 2.36 µM)
IC50 [2, 23]: 0.37358 µg/mL (≈ 1.22 µM)
IC50 [2, 24]: 0.35151 µg/mL (≈ 1.14 µM)
IC50 [2, 11]: 0.70085 µg/mL (≈ 2.28 µM)
CR ([2]; mAb 1-G12): 79.99%
IC50 ([8]; coating antigen Hapten 1-OVA): 0.01598 µg/mL (≈ 0.052 µM)
IC50 ([8]; coating antigen Hapten 2-OVA): 0.10263 µg/mL (≈ 0.334 µM)
IC50 ([8]; coating antigen Hapten 3-OVA): 0.25386 µg/mL (≈ 0.826 µM)
IC50 ([8]; coating antigen Hapten 4-OVA): 0.01135 µg/mL (≈ 0.0369 µM)
IC50 ([8]; coating antigen Hapten 5-OVA): 0.03124 µg/mL (≈ 0.102 µM)
IC50 ([9]; coating antigen Hapten 1-OVA): 0.00582 µg/mL (≈ 0.0189 µM)
IC50 ([9]; coating antigen Hapten 2-OVA): 0.16652 µg/mL (≈ 0.542 µM)
IC50 ([9]; coating antigen Hapten 3-OVA): 0.05575 µg/mL (≈ 0.181 µM)
IC50 ([9]; coating antigen Hapten 4-OVA): 0.0109 µg/mL (≈ 0.0355 µM)
IC50 ([9]; coating antigen Hapten 5-OVA): 0.01319 µg/mL (≈ 0.0429 µM)
IC50 [3, 25]: 0.55714 µg/mL (≈ 1.81 µM)
IC50 [3, 26]: >4 µg/mL
IC50 [3, 27]: >4 µg/mL
IC50 [3, 28]: 0.41585 µg/mL (≈ 1.35 µM)
IC50 [3, 29]: 0.14358 µg/mL
IC50 [3, 30]: 0.8841 µg/mL (≈ 2.88 µM)
IC50 [3, 12]: 0.55714 µg/mL (≈ 1.81 µM)
CR ([3]; mAb 1-F12): 90.86%
